Laboratory results from ChEMBL document CHEMBL4840302, “Si113-prodrugs selectively activated by plasmin against hepatocellular and ovarian carcinoma” (Eur J Med Chem, 2021).
Converted amounts (≈) assume the structure as drawn. The source made the active and inactive calls. The rule behind the calls is not given here.

Columns and labels:
A2780TC [1] = test: Antitumor activity against paclitaxel resistant human A2780TC cells xenografted in nude mouse assessed as reduction in tumor growth at 5 mg/kg/day, ip administered for 5 days/ week and measured every 7 days for 21 days; assay type: functional, organism-based; settings: time 21.0 day
[2] = Drug concentration in naive BALB/C mouse liver at 21 mg/kg, ip administered as single dose incubated for 24 hrs followed by heparin treatment by LC-MS/MS analysis; assay type: ADME, organism-based; settings: in vivo
In short: (§1)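 Healthy male BALB/c mice, 4–6 weeks old, given a single i.p. 21 mg/kg prodrug dose in saline. At 24 h, heparin i.p. (5000 U/kg), then sacrifice under CO2. Organs homogenised with acetonitrile containing internal standard, centrifuged, filtered and quantified by LC-MS/MS against calibration curves. n = 3 per time point.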

[3] = Stability of the compound in human plasma assessed as half life at 3 mM measured up to 24 hrs by UV/LC-MS analysis; assay type: ADME, cell-free
[4] = Aqueous solubility of the compound at 1 mg incubated for 24 hrs under shaking condition by LC-MS/MS analysis; assay type: physicochemical; settings: water
plasmin = plasmin (Homo sapiens, UniProt P00747); test: Stability of the compound in human plasmin solution assessed as half life at 7.5 mM measured up to 24 hrs by UV/LC-MS analysis; assay type: ADME
In short: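 Human plasmin mixed with Tris buffer (pH 7.4, 100 mM) and prodrug (7.5 mM DMSO stock), incubated at 37 °C. Samples taken from 0 to 24 h, quenched with cold acetonitrile and centrifuged; analysed by UV/LC-MS. t1/2 is time to 50% hydrolysis.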

[5] = Drug concentration in naive BALB/C mouse kidney at 21 mg/kg, ip administered as single dose incubated for 24 hrs followed by heparin treatment by LC-MS/MS analysis; assay type: ADME, organism-based; settings: in vivo; in short: as §1
[6] = Permeability of the compound at pH 7.4 at 500 uM incubated for 5 hrs by PAMPA based UV/LC-MS analysis; assay type: ADME; settings: read-out: permeability
In short: (§2)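 Donor: compound diluted from 1 mM DMSO stock to 500 µM final in phosphate buffer (pH 7.4, 25 mM). Filter coated with 1% phosphatidylcholine in dodecane; acceptor 50% DMSO/phosphate buffer. 5 h at room temperature with gentle shaking. Donor and acceptor measured by UV/LC-MS; Papp and %MR calculated by equation. Three independent experiments.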

HepG2 [7] = test: Cytotoxicity against human HepG2 cells assessed as reduction in cell viability measured after 48 hrs by MTT assay; assay type: functional, cell-based; settings: HepG2, 48 h
In short: (§3)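 HepG2, Huh-7 or A2780 cells in DMEM with 10% FBS, 37 °C, 5% CO2. 2.5 × 10^4 cells seeded per well; compounds in DMSO added next day at 0.1, 1.0, 10.0 and 100.0 µM for 24, 48 or 72 h. IC50 from MTT dose-response by sigmoid fit. Means ± S.D. of three independent experiments in triplicate.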

[8] = Drug concentration in nude female mouse ovarian tissue xenografted with human A2780 cells at 9.5 mg/kg, ip administered as single dose incubated for 24 hrs followed by heparin treatment by LC-MS/MS analysis; assay type: ADME, organism-based, Female gonad; settings: in vivo
In short: (§4)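 Female nude mice, xenografted subcutaneously with 2.5 × 10^6 A2780TC cells or left non-xenografted, two per group. Single i.p. dose: Si113 9.5 mg/kg in DMSO or prodrug 21 mg/kg in saline. At 24 h, heparin i.p. (5000 U/kg), then sacrifice under CO2. Plasma, tumour and organs extracted with acetonitrile/internal standard and analysed by LC-MS/MS.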

A2780TC [9] = test: Antitumor activity against paclitaxel resistant human A2780TC cells xenografted in nude mouse assessed as reduction in tumor volume at 9.3 mg/kg/day, ip administered for 5 days/ week and measured every 7 days for 21 days in the presence of paclitaxel; assay type: functional, organism-based; settings: time 21.0 day
A2780 [10] = test: Cytotoxicity against human A2780 cells assessed as reduction in cell viability measured after 24 hrs by MTT assay; assay type: functional, cell-based; settings: A2780, 24 h; in short: as §3
Huh-7 [11] = test: Cytotoxicity against human Huh-7 cells assessed as reduction in cell viability measured after 48 hrs by MTT assay; assay type: functional, cell-based; settings: Huh-7, 48 h; in short: as §3
[12] = Permeability of the compound at pH 7.4 assessed as membrane retension at 500 uM incubated for 5 hrs by PAMPA based UV/LC-MS analysis; assay type: ADME; settings: pH 7.4, 5 h; in short: as §2
A2780TC [13] = test: Antitumor activity against paclitaxel resistant human A2780TC cells xenografted in nude mouse assessed as reduction in tumor volume at 9.3 mg/kg/day, ip administered for 5 days/ week and measured every 7 days for 21 days; assay type: functional, organism-based; settings: time 21.0 day
Huh-7 [14] = test: Cytotoxicity against human Huh-7 cells assessed as reduction in cell viability measured after 72 hrs by MTT assay; assay type: functional, cell-based; settings: Huh-7, 72 h; in short: as §3
Huh-7 [15] = test: Cytotoxicity against human Huh-7 cells assessed as reduction in cell viability measured after 24 hrs by MTT assay; assay type: functional, cell-based; settings: Huh-7, 24 h; in short: as §3
HepG2 [16] = test: Cytotoxicity against human HepG2 cells assessed as reduction in cell viability measured after 24 hrs by MTT assay; assay type: functional, cell-based; settings: HepG2, 24 h; in short: as §3
[17] = biological target: T1, Serine/threonine-protein kinase Sgk1 (Homo sapiens) (UniProt O00141); test: Inhibition of Sgk1 (unknown origin) at 0.6 uM using peptide substrate incubated for 30 mins in the presence of ATP by scintillation counting method relative to control
T1 sequence (whole entry): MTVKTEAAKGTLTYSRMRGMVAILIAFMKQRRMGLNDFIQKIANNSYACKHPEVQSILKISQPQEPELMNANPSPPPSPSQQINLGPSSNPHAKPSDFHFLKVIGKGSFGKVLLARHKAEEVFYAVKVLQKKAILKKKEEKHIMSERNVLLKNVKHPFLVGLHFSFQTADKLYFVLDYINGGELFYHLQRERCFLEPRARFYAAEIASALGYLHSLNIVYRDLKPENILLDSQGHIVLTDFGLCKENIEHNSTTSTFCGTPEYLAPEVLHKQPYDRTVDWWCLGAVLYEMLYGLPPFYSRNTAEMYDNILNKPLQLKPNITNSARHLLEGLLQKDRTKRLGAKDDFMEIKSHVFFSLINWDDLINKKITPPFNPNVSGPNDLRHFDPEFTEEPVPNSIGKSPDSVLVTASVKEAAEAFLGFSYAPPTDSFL

A2780 [18] = test: Cytotoxicity against human A2780 cells assessed as reduction in cell viability measured after 48 hrs by MTT assay; assay type: functional, cell-based; settings: A2780, 48 h; in short: as §3
HepG2 [19] = test: Cytotoxicity against human HepG2 cells assessed as reduction in cell viability measured after 72 hrs by MTT assay; assay type: functional, cell-based; settings: HepG2, 72 h; in short: as §3
[20] = Drug concentration in nude female mouse tumor mass xenografted with human A2780 cells at 9.5 mg/kg, ip administered as single dose incubated for 24 hrs followed by heparin treatment by LC-MS/MS analysis; assay type: ADME, organism-based, Neoplasm; settings: in vivo; in short: as §4
HepG2 [21] = test: Antitumor activity against human HepG2 cells xenografted in female nude mouse assessed as reduction in tumor growth at 9.5 mg/kg, ip administered for 5 days/week and measured every 7 days for 21 days; assay type: functional, organism-based; settings: time 21.0 day, in the assay text read “administered daily” for “administered for 5 days/week”
In short: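 HepG2 cells (2.5 × 10^6, in 1:1 serum-free RPMI/Matrigel) injected subcutaneously in the dorsal posterior-lateral right region of 6-week-old female nude mice. Five mice per group, randomised. Dosing i.p. five days/week, started when tumours reached 100 mm3. Si113 was given in DMSO and prodrugs in saline, dosed to equal molar amounts. Caliper volume (π/6 × a2 × b) measured every 7 days; on day 21 tumours were excised and weighed.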

[22] = biological target: T1, Serine/threonine-protein kinase Sgk1 (Homo sapiens); test: Inhibition of Sgk1 (unknown origin) at 12.5 uM using peptide substrate incubated for 30 mins in the presence of ATP by scintillation counting method relative to control
A2780 [23] = test: Cytotoxicity against human A2780 cells assessed as reduction in cell viability measured after 72 hrs by MTT assay; assay type: functional, cell-based; settings: A2780, 72 h; in short: as §3
[24] = Metabolic stability in human liver microsomes assessed as parent compound remaining at 50 uM incubated for 1 hr in the presence of NADPH regenerating system by UV/LC-MS analysis; assay type: ADME, Microsome; settings: read-out: Stability
In short: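 Human liver microsomes (0.2 mg/mL) with NADPH regenerating system and 50 µM compound in DMSO/phosphate buffer (pH 7.4, 25 mM), 1 h at 37 °C. Reaction quenched with acetonitrile and centrifuged; supernatant dried, taken up in methanol, and unmetabolised compound measured by UV/LC-MS. Three independent experiments.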

[25] = Drug concentration in nude female mouse ovarian tissue xenografted with human A2780 cells at 21 mg/kg, ip administered as single dose incubated for 24 hrs followed by heparin treatment by LC-MS/MS analysis; assay type: ADME, organism-based, Female gonad; settings: in vivo; in short: as §4
[26] = Drug concentration in nude female mouse tumor mass xenografted with human A2780 cells at 21 mg/kg, ip administered as single dose incubated for 24 hrs followed by heparin treatment by LC-MS/MS analysis; assay type: ADME, organism-based, Neoplasm; settings: in vivo; in short: as §4

Sequence of plasmin (P00747 97-580 limits assumed): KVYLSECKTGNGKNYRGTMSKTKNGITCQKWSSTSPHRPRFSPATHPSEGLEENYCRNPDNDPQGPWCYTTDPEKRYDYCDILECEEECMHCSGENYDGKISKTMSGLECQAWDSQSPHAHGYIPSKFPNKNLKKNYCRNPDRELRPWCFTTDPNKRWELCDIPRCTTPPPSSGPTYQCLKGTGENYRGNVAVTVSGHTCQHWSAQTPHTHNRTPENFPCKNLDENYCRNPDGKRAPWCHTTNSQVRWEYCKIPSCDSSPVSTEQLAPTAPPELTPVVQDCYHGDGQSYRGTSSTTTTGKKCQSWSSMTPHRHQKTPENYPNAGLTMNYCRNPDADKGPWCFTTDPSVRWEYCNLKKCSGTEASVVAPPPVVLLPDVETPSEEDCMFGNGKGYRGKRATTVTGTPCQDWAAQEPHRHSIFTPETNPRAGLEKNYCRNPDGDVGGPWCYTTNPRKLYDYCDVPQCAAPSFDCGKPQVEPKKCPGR
Sequence of plasmin (P00747 581-810 limits assumed): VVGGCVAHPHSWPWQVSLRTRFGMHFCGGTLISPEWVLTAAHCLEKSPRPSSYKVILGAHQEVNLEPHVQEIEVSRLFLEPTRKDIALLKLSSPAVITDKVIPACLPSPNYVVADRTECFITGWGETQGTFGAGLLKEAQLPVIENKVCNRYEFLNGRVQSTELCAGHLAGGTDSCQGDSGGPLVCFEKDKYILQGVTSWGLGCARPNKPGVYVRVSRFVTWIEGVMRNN

SMILES: CC(=O)O[C@H]1C(=O)[C@@]2(C)[C@H]([C@H](OC(=O)c3ccccc3)[C@]3(O)C[C@H](OC(=O)[C@H](O)[C@@H](NC(=O)c4ccccc4)c4ccccc4)C(C)=C1C3(C)C)[C@]1(OC(C)=O)CO[C@@H]1C[C@@H]2O
- Activity (A2780TC [1]): inactive

SMILES: C[C@@H](N)C(=O)N[C@@H](Cc1ccccc1)C(=O)N[C@@H](CCCCN)C(=O)NCCCCC(=O)OCCNc1nc(NCCc2ccccc2)c2cnn(/C=C/c3ccccc3)c2n1.O=C(O)C(F)(F)F.O=C(O)C(F)(F)F
- Drug uptake [2]: 11.05 nmol/g
- half-life [3]: 4.6 h
- solubility thermodynamic at 24 h [4]: > 1000 µg/mL
- half-life at 7500 µM (plasmin): 3.1 h
- Drug uptake [5]: 3.01 nmol/g
- Papp at 5 h, 500 µM [6]: 0.2 ×10⁻⁶ cm/s

SMILES: OCCNc1nc(NCCc2ccccc2)c2cnn(/C=C/c3ccccc3)c2n1
- IC50 (HepG2 [7]): 8.29 µM
- Drug uptake [8]: 1.89 nmol/g
- Activity (A2780TC [9]): Active
- IC50 (A2780 [10]): 25.6 µM
- IC50 (Huh-7 [11]): 1.88 µM
- permeability [12]: 86.2%
- Activity (A2780TC [13]): Active
- IC50 (Huh-7 [14]): 0.58 µM
- IC50 (Huh-7 [15]): 2.05 µM
- IC50 (HepG2 [16]): 15.9 µM
- inhibition [17]: 75%
- IC50 (A2780 [18]): 4.56 µM
- solubility thermodynamic at 24 h [4]: 0.4 µg/mL (≈ 0.999 µM)
- IC50 (HepG2 [19]): 3.15 µM
- Drug uptake [20]: 2.2 nmol/g
- Activity (HepG2 [21]): Active
- inhibition [22]: > 90%
- IC50 (A2780 [23]): 3.47 µM
- Papp at 5 h, 500 µM [6]: 2.6 ×10⁻⁶ cm/s
- remaining at 1 h, 50 µM [24]: 84%

SMILES: C[C@@H](N)C(=O)N[C@@H](Cc1ccccc1)C(=O)N[C@@H](CCCCN)C(=O)OCCNc1nc(NCCc2ccccc2)c2cnn(/C=C/c3ccccc3)c2n1.O=C(O)C(F)(F)F.O=C(O)C(F)(F)F
- Drug uptake [25]: 4.11 nmol/g
- Drug uptake [2]: 0.81 nmol/g
- half-life [3]: 0.3 h
- solubility thermodynamic at 24 h [4]: > 1000 µg/mL
- half-life at 7500 µM (plasmin): 1.5 h
- Drug uptake [5]: 1.77 nmol/g
- Drug uptake [26]: 5.69 nmol/g
- Papp at 5 h, 500 µM [6]: 0.2 ×10⁻⁶ cm/s
